# Test results: ChEMBL document CHEMBL1155356, “Design, synthesis, and structure-activity relationship of novel orally efficacious pyrazole/sulfonamide based dihydroquinoline gamma-secretase inhibitors” (Bioorg Med Chem Lett, 2009); call rule not given here
# What was measured:
# [1] = Oxidative metabolic stability in mouse liver microsomes at 1 uM after 30 mins in presence of 1 mM NADPH; assay type: ADME, Microsome; details: for remaining at 0.5 h, 1 µM: liver microsomes, read-out: Stability
# Procedure, shortened: (§1)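 Oxidative stability: compound at 1 µM incubated 30 min at 37 °C in phosphate buffer with liver microsomes (0.5 mg/ml protein) plus 1 mM NADPH. Percent parent remaining reported. Human or mouse microsomes per line.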
# [2] = (§2) Oxidative metabolic stability in human liver microsomes at 1 uM after 30 mins in presence of 1 mM NADPH; assay type: ADME, Microsome; details: liver microsomes, read-out: Stability; procedure, shortened: as §1
# Gamma-secretase = assay: Inhibition of Gamma-secretase in human IMR-32 cells after 2 hrs by ELISA assay; assay type: cell-based
# Procedure, shortened: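 γ-Secretase came from IMR-32 cell membranes, and compound was first diluted in DMSO. Reaction at 37 °C was started with MBPC-125 Swedish substrate, run for 2 h, then stopped with SDS. Cleaved substrate was measured by Aβ40-specific ELISA. Values are means of three experiments.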
# Liver microsomes = assay: as §2; assay type: ADME, Microsome; details: microsomes, 0.5 h, 1 µM; procedure, shortened: as §1
Compound,"remaining at 0.5 h, 1 µM [1] [%]","remaining at 0.5 h, 1 µM [2] [%]",IC50 (Gamma-secretase) [nM],"Stability ([1]; microsomes, 0.5 h, 1 µM)",Stability (Liver microsomes)
O=S(=O)(c1ccc(Cl)cc1)N1Cc2c[nH]nc2-c2ccccc21,2,0,27,–,–
O=S(=O)(c1ccc(C(F)(F)F)cc1)N1c2cc(N3CCOCC3)ccc2-c2n[nH]cc2C1C1CC1 (racemic),17,29,0.58,–,–
O=S(=O)(c1ccc(OC(F)F)cc1)N1c2ccc(F)cc2-c2n[nH]cc2C1C1CC1 (racemic),56,68,0.76,–,–
O=S(=O)(c1cccs1)N1c2cc(F)c(F)cc2-c2n[nH]cc2C1C1CC1 (racemic),5,1,2.9,–,–
O=S(=O)(c1ccc(C(F)(F)F)cc1)N1c2cccnc2-c2n[nH]cc2C1C1CC1 (racemic),25,44,2.1,–,–
CC1c2c[nH]nc2-c2ccccc2N1S(=O)(=O)c1ccccn1 (racemic),46,73,290,–,–
CC(C)C1c2c[nH]nc2-c2ccccc2N1S(=O)(=O)c1ccc(Cl)cc1 (racemic),2,1,0.28,–,–
O=S(=O)(c1ccc(C(F)(F)F)cc1)N1c2ncccc2-c2n[nH]cc2C1C1CC1 (racemic),53,59,1.1,–,–
Nc1ccc(S(=O)(=O)N2c3cc(F)c(F)cc3-c3n[nH]cc3C2C2CC2)cc1 (racemic),35,53,85,–,–
O=C1OCCN1c1ccc2c(c1)N(S(=O)(=O)c1ccc(C(F)(F)F)cc1)C(C1CC1)c1c[nH]nc1-2 (racemic),13,32,0.26,–,–
O=S(=O)(c1ccc(Cl)cc1)N1c2ccccc2-c2n[nH]cc2C1C(F)(F)F (racemic),10,13,0.21,–,–
CC1c2c[nH]nc2-c2cc(F)ccc2N1S(=O)(=O)c1ccc(Cl)cc1 (racemic),23,13,1.6,–,–
CC1c2c[nH]nc2-c2c(F)cccc2N1S(=O)(=O)c1ccc(Cl)cc1 (racemic),11,3,1.4,–,–
O=S(=O)(c1ccc(C(F)(F)F)cc1)N1c2cc(Cl)ccc2-c2n[nH]cc2C1C1CC1 (racemic),85,87,0.44,–,–
COc1ccc(S(=O)(=O)N2c3ccccc3-c3n[nH]cc3C2C2CC2)cc1 (racemic),2,3,3.2,–,–
N#Cc1ccc(S(=O)(=O)N2c3ccccc3-c3n[nH]cc3C2C2CC2)cc1 (racemic),11,9,0.74,–,–
CC1c2c[nH]nc2-c2ccncc2N1S(=O)(=O)c1ccc(Cl)cc1 (racemic),3,6,2.6,–,–
CC1c2c[nH]nc2-c2ccccc2N1S(=O)(=O)c1ccc(Cl)cc1 (racemic),16,3,1.2,–,–
CCC1c2cn[nH]c2-c2ccccc2N1S(=O)(=O)c1ccc(Cl)cc1 (racemic),7,2,0.36,–,–
O=S(=O)(c1ccc(C(F)(F)F)cc1)N1c2cc(-c3cncnc3)ccc2-c2n[nH]cc2C1C1CC1 (racemic),3,27,0.2,–,–
O=S(=O)(c1ccc(C(F)(F)F)cc1)N1c2c[n+]([O-])ccc2-c2n[nH]cc2C1C1CC1 (racemic),88,87,2.4,–,–
CC1c2c[nH]nc2-c2ccc(F)cc2N1S(=O)(=O)c1ccc(Cl)cc1 (racemic),23,6,2.1,–,–

Compound,"remaining at 0.5 h, 1 µM [1] [%]","remaining at 0.5 h, 1 µM [2] [%]",IC50 (Gamma-secretase) [nM],"Stability ([1]; microsomes, 0.5 h, 1 µM)",Stability (Liver microsomes)
CC1c2c[nH]nc2-c2ccc(OC(=O)N(C)C)cc2N1S(=O)(=O)c1ccc(Cl)cc1 (racemic),0,0,0.93,–,–
N#Cc1ccc2c(c1)N(S(=O)(=O)c1ccc(C(F)(F)F)cc1)C(C1CC1)c1c[nH]nc1-2 (racemic),77,80,0.17,–,–
CC1c2c[nH]nc2-c2ccc(OCc3ccccc3)cc2N1S(=O)(=O)c1ccc(Cl)cc1 (racemic),1,0,1.5,–,–
Cc1nc2c(s1)N(S(=O)(=O)c1ccc(C(F)(F)F)cc1)C(C1CC1)c1c[nH]nc1-2 (racemic),8,31,24,–,–
CC1c2c[nH]nc2-n2ccnc2N1S(=O)(=O)c1ccc(Cl)cc1 (racemic),56,74,27,–,–
CC1c2cn[nH]c2-c2ccccc2N1S(=O)(=O)c1cccnc1 (racemic),3,–,140,–,–
CC1c2c[nH]nc2-c2cc(F)ccc2N1S(=O)(=O)c1cn(C)cn1 (racemic),65,76,5500,–,–
O=[N+]([O-])c1ccc(S(=O)(=O)N2c3cc(F)c(F)cc3-c3n[nH]cc3C2C2CC2)cc1 (racemic),–,–,40,Not Active,Not Active
O=S(=O)(c1ccc(F)cc1)N1c2ccccc2-c2n[nH]cc2C1C1CC1 (racemic),11,8,0.42,–,–
O=S(=O)(c1ccc(C(F)(F)F)cc1)N1c2cc(-n3ccnc3)ccc2-c2n[nH]cc2C1C1CC1 (racemic),55,59,0.24,–,–
CC1c2cn[nH]c2-c2ccc(O)cc2N1S(=O)(=O)c1ccc(Cl)cc1 (racemic),27,50,0.65,–,–
CC1c2c[nH]nc2-c2cc(Cl)sc2N1S(=O)(=O)c1ccc(C(F)(F)F)cc1 (racemic),18,3,4.5,–,–
O=S(=O)(c1ccc(Cl)cc1)N1c2ccccc2-c2n[nH]cc2C1C1CC1 (racemic),15,4,0.17,–,–
O=S(=O)(c1ccc(OC(F)(F)F)cc1)N1c2ccc(F)cc2-c2n[nH]cc2C1C1CC1 (racemic),55,60,0.37,–,–
O=S(=O)(c1ccc(Cl)s1)N1c2cc(F)c(F)cc2-c2n[nH]cc2C1C1CC1 (racemic),9,4,0.52,–,–
COc1ccc2c(c1)N(S(=O)(=O)c1ccc(Cl)cc1)C(C)c1c[nH]nc1-2 (racemic),1,1,2,–,–
O=S(=O)(c1ccc(Cl)cn1)N1c2ccc(F)cc2-c2n[nH]cc2C1C1CC1 (racemic),49,62,1.3,–,–
O=S(=O)(c1ccc(C(F)(F)F)cc1)N1c2ccccc2-c2n[nH]cc2C1C1CC1 (racemic),49,45,0.31,–,–
O=S(=O)(c1ccc(C(F)(F)F)cc1)N1c2cc(-c3cscn3)ccc2-c2n[nH]cc2C1C1CC1 (racemic),32,60,0.41,–,–
"O=S(=O)(c1ncc(Cl)s1)N1c2cc(F)c(F)cc2-c2n[nH]cc2C1C1CC1 (single isomer, unassigned; enantiomer 2)",4,23,0.46,–,–
"O=S(=O)(c1ccc(C(F)(F)F)cc1)N1c2cc(I)ccc2-c2n[nH]cc2C1C1CC1 (single isomer, unassigned; enantiomer 3)",78,80,0.26,–,–
